Assay outcomes deposited in PubChem BioAssay by several laboratories.
TNAP inh hi DEA = TNAP (human) inhibition, high acceptor; P05186; purified TNAP, CDP-star luminescence, 1 M DEA; inhibition, % at 20 µM; 200,000 compounds, 0.03% hits; AID 1135;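 active means over 50% inhibition of tissue-nonspecific alkaline phosphatase at 20 µM in the single-dose screen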;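 further: plate controls were DMSO wells for no effect and EDTA-quenched wells as full inhibition for full effect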
Target sequence (P05186 whole entry, looked up): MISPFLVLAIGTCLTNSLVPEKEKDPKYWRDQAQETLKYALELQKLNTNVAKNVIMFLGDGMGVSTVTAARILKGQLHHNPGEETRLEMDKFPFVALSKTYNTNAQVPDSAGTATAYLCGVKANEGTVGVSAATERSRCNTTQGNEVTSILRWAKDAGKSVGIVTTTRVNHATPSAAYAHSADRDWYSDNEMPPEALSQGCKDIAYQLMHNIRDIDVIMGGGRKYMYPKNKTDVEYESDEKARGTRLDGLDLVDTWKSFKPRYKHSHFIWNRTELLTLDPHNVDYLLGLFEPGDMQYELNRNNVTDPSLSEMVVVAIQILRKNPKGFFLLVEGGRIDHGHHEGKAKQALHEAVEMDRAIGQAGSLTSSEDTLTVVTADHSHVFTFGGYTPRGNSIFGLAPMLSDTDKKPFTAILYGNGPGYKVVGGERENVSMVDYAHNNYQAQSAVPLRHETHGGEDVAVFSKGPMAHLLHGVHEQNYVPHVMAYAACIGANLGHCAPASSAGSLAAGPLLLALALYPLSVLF
Calb biofilm kill = mixture kills Candida albicans biofilm cells; inhibition, % at 7.6 µM; 120,000 compounds, 0.02% hits; AID 1242; C. albicans biofilm persisters + clotrimazole, fluorescence viability; primary screen in compound mixtures of four per well;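 further: compounds exposed to preformed 24 h biofilms for 48 h; 0% = untreated biofilm control and 100% = clotrimazole plus chlorhexidine kill blank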
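Probe or stimulus – Clotrimazole 50 µg/mL co-treatment · System – C. albicans biofilms · Schedule – 24 h biofilm formation, then 48 h compound exposure, 37 °C · Evaluation – percent inhibition of biofilm viability · Technique – 2-h Alamar Blue fluorescence, 535/590 nm excitation/emission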
TNAP act hi DEA = TNAP (human) activation, high acceptor; purified TNAP, CDP-star luminescence, 1 M DEA, 30 min; hits give high values; 0 = EDTA background, 1 = DMSO-only activity; P05186; activation factor at 20 µM; 200,000 tested, under 10 active;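 active means activation factor at least 2 at 20 µM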
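system = human TNAP | amount = enzyme diluted 1/800 final | reagent = 100 µM CDP-star substrate | signal = luminescent substrate turnover signal | dosing = one dose, 20 µM | benchmarks = EDTA negative control, DMSO positive control | measure = activation factor | timing = 30 min reaction, room temperature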
TNAP inh no acc = blocks human TNAP activity with no phosphate acceptor present; inhibition, % at 20 µM; purified TNAP, CDP-star luminescence, 30 min; 200,000 compounds, 0.26% hits; AID 1012; P05186;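 active means tissue-nonspecific alkaline phosphatase inhibition above about 50% at 20 µM in the single-dose screen, limit read from the data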;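 further: 0% = DMSO negative control and 100% = EDTA positive control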
* hit, by the source's call; · = no result shown. Sampled rows, rich in hits. Any-hit rate of the full collection: about 0.28%.

SMILES | TNAP inh hi DEA | Calb biofilm kill | TNAP act hi DEA | TNAP inh no acc
O=C(O)c1ccccc1C(=O)N1N=C2/C(=C/c3cccc([N+](=O)[O-])c3)CCCC2C1c1cccc([N+](=O)[O-])c1 (centres undefined) | 3 | 7 | 1 | 79*
NC(=O)CSc1nnc(SCc2ccc(F)cc2)s1 | -2 | 9 | 1 | -9
COc1ccc(OC)c(S(=O)(=O)Nc2cccnc2)c1 | 75* | · | 0.3 | 86*
O=c1cc(/N=C/c2coc3c(ccc4ccccc43)c2=O)[nH]c(=S)[nH]1 | 24 | 17 | 0.8 | 53*
CCCSc1n[nH]c(NC(C)=O)n1 | -1 | · | 1 | 96*
Cc1cc(C)c2c(-n3cccc3)n[nH]c2n1 | -1 | · | 1 | 68*
CSc1nc(-c2ccccc2)nn1S(=O)(=O)c1ccc(Cl)cc1 | -7 | · | 1.1 | 2
CCOC(=O)C1CCCN(Cc2ccc(OCC)cc2)C1 (centres undefined) | -3 | · | 1 | -12
Cc1nn(-c2ccccc2)c(C)c1/C=N/NC(=O)c1cc(C(C)(C)C)[nH]n1 | -4 | · | 1 | -10
CCC(=O)NNC(=S)NC(=O)c1ccc(C)cc1 | -2 | 10 | 1 | -33
CSc1n[nH]c(NC(C)=O)n1 | 4 | · | 1 | 50*
Oc1ccc(/C=N/Nc2cc(N3CCOCC3)nc(N3CCOCC3)n2)cc1O | 9 | 12 | 0.9 | 67*
O=S1(=O)N=C(Nc2nncs2)c2ccccc21 | 9 | · | 0.9 | 61*
NC(=S)N/N=C/c1coc2c(ccc3ccccc32)c1=O | 6 | -1 | 0.9 | -25
CCOc1ccc(C(c2c(C)[nH][nH]c2=O)c2c(C)[nH][nH]c2=O)cc1OC | 65* | · | 0.4 | 47
CN(C)c1ccc(CNc2nc(-c3ccccc3)nn2S(C)(=O)=O)cc1 | -5 | 20 | 1 | -9
Cc1ccc(NC(=O)C(=O)NCCCN2CCOCC2)c(C)c1 | · | 25 | · | ·
NC(=S)N/N=C1/CCSc2ccc3ccccc3c21 | 1 | 6 | 1 | 1
O=C(CSc1nc2ccccc2o1)N/N=C/c1ccc(O)c(O)c1 | · | 14 | · | ·
CCN(CC)c1ccc(C(=O)O)cc1 | 7 | 16 | 0.9 | -2
Nc1nc(CCl)nc(N(c2ccccc2)c2ccccc2)n1 | · | 20 | · | ·
COc1ccc(NC(=O)NC(C)C2CC3CCC2C3)cc1 (centres undefined) | -9 | 0 | 1.1 | -22
O=[N+]([O-])c1cc(-c2n[nH]c(-c3ccccc3)n2)cc([N+](=O)[O-])c1 | -3 | · | 1 | 40
CCCCCCCCCCSc1n[nH]c(NC(C)=O)n1 | 2 | · | 1 | -74
CCc1nc2ccccc2c(C(=O)OCC(=O)Nc2cccc(S(=O)(=O)NC3=NCCCCC3)c2)c1C | · | 16 | · | ·
SMILES | TNAP inh hi DEA | Calb biofilm kill | TNAP act hi DEA | TNAP inh no acc
COc1ccc(C2=NN(C(N)=S)C(c3ccco3)C2)cc1 (centres undefined) | 2 | -3 | 1 | -4
O=C(O)CCCC(=O)N1N=C(c2ccccc2)CC1c1cccs1 (centres undefined) | · | 5 | · | ·
O=c1c2ccccc2nnn1-c1ccc(Br)cc1 | · | 17 | · | ·
COc1cccc2c(SCC(=O)N/N=C/c3ccc(O)c(O)c3)cc(C)nc12 | 11 | 13 | 0.9 | 72*
CCNC(=O)CC1SC(=Nc2ccc(C)cc2)NC1=O (centres undefined) | 0 | 12 | 1 | 23
Cc1[nH]c2ccccc2c1/C=N/NC(=O)c1cc(-c2cccs2)[nH]n1 | 13 | 9 | 0.9 | 81*
CCc1n[nH]c2c1C(=O)CC(C)(C)C2 | 2 | · | 1 | 51*
O=C(CSc1ncn[nH]1)Nc1nc(-c2ccccc2)ns1 | -3 | · | 1 | 76*
S=c1[nH]nc(-c2ccco2)n1/N=C/c1ccc(Cl)c(Cl)c1 | 5 | 18 | 1 | 58*
CCN1C/C(=C/c2ccc(OC)c(O)c2)C(=O)/C(=C/c2ccc(OC)c(O)c2)C1 | 39 | 8 | 0.6 | 56*
CCN1/C(=C/c2ccc3cc(C)ccc3[n+]2CC)Sc2cc(C)c(C)cc21 | 16 | 32* | 0.8 | 9
COc1ccccc1-c1nc2s/c(=C\c3cccs3)c(=O)n2n1 | 3 | · | 1 | 46
Oc1ccc(/C=N/NC(=S)Nc2cccnc2)cc1O | 20 | 9 | 0.8 | 78*
CN(C)S(=O)(=O)Oc1ccc(Cl)cc1C(=O)Nc1ccc(F)cc1F | -10 | 12 | 1.1 | -12
O=c1cc(NCc2ccccc2)nc2n1CCCS2 | -4 | 8 | 1 | -12
Clc1ccc(-c2n[nH]c3c2CCCC3)cc1 | -4 | 15 | 1 | 53*
Nc1nc(SCC(=O)N2CCc3ccccc32)[nH]c(=O)c1-c1ccccc1 | -9 | · | 1.1 | 66*
CCOc1cc(/C=C2/SC(=S)N(CC3CCCO3)C2=O)ccc1O (centres undefined) | 52* | 16 | 0.5 | 33
C/C(=C\c1ccco1)CN1CCN(Cc2ccc(C)o2)C(CCO)C1 (centres undefined) | -8 | 9 | 1.1 | -12
COc1ccccc1C1(CCNC(C)c2cccs2)CCOC(C(C)C)C1 (centres undefined) | · | 3 | · | ·
Cc1nnc2c3cnn(-c4ccc(Cl)cc4)c3ncn12 | -5 | · | 1.1 | 67*
CC(C)n1c(-c2ccc(C(C)(C)C)cc2)n[nH]c1=S | -3 | · | 1 | -5
Oc1ccc(N=Nc2n[nH]c(-c3ccc(Cl)cc3)n2)cc1 | 26 | · | 0.7 | 69*
COc1ccc2nc(C)cc(SCC(=O)N/N=C/c3ccc(O)c(O)c3)c2c1 | 20 | 9 | 0.8 | 76*
COc1ccc(-n2c(SCC(=O)Nc3ccc(Br)cc3)nc(O)cc2=O)cc1 | · | 11 | · | ·
SMILES | TNAP inh hi DEA | Calb biofilm kill | TNAP act hi DEA | TNAP inh no acc
Cc1cccc(C(=O)N/N=C/c2cc(Br)c(Br)o2)c1 | -2 | 14 | 1 | -15
c1csc(-c2nn3c(Cn4nnc5ccccc54)nnc3s2)c1 | -4 | · | 1 | 62*
CCN(CC)S(=O)(=O)c1ccc(NC2=NS(=O)(=O)c3ccccc32)cc1 | -7 | · | 1.1 | -9
CCC(=O)NC(=S)NNC(=O)c1ccc(O)cc1 | 7 | 3 | 0.9 | 97*
Cc1nn(C(=O)c2ccccc2)c2c1C(=O)CC(C)(C)C2 | 1 | · | 1 | 56*
Cc1ccc(N=C2NC(=O)C(CC(=O)O)S2)cc1 (centres undefined) | -4 | · | 1 | 64*
O=C(CSc1nnnn1-c1ccccc1)c1ccc(O)cc1O | · | 19 | · | ·
CSc1nc(-c2ccccc2)nn1S(=O)(=O)c1ccccc1 | -3 | 15 | 1 | 54*
CCN(CC)c1ccc(/C=C2\C(=O)c3ccc(C(=O)O)cc3C2=O)cc1 | 39 | 12 | 0.6 | 57*
COc1ccc(-n2nnnc2SCC(=O)c2ccc(O)c(O)c2)cc1 | 18 | · | 0.8 | 76*
C#CCOc1ccc(/C=C2\SC(=S)N(Cc3cccnc3)C2=O)cc1 | 2 | -2 | 1 | -12
O=C(O)c1cc(-c2cccc([N+](=O)[O-])c2)n[nH]1 | -3 | 15 | 1 | 41
COc1ccc(-c2nc(SC)n(S(=O)(=O)c3ccccc3)n2)cc1 | -1 | 4 | 1 | 38
